Screens as filed in PubChem BioAssay.
Rows were chosen to be rich in hits. Some 4.3% of all compounds tested hit in one or more screens of this group.
ALR H2O2 inh = inhibitors of human ALR sulfhydryl oxidase, primary screen, biochemical, H2O2 detection, HRP-luminol luminescence, single point; actives 3.8% (n = 290,000); purified ALR, DTT oxidation; AID 485317, 2010; FAD-linked sulfhydryl oxidase ALR (Homo sapiens), P55789; inhibition, % (test concentration not listed);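 active = mean replicate inhibition above about 79%, with every replicate also reaching it, limit read from the data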
Target sequence (P55789 whole entry, looked up): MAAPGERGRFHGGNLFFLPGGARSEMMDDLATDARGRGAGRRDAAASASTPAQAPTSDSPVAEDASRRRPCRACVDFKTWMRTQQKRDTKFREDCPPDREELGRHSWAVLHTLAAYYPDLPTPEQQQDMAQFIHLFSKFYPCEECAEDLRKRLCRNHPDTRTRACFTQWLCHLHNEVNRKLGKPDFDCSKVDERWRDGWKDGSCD
Rtt109 Vps75 = inhibitors of C. albicans Rtt109/Vps75 HAT, primary screen, biochemical, ThioGlo CoA-SH fluorescence, plate reader; actives 0.16% (n = 330,000); purified Rtt109/Vps75, 4 h; Histone acetyltransferase RTT109 (Candida albicans (strain SC5314 / ATCC MYA-2876)), …; inhibition, % at 34.9 µM;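 active = inhibition of at least 50% in every replicate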
Target sequence (Q5AAJ8 whole entry, looked up): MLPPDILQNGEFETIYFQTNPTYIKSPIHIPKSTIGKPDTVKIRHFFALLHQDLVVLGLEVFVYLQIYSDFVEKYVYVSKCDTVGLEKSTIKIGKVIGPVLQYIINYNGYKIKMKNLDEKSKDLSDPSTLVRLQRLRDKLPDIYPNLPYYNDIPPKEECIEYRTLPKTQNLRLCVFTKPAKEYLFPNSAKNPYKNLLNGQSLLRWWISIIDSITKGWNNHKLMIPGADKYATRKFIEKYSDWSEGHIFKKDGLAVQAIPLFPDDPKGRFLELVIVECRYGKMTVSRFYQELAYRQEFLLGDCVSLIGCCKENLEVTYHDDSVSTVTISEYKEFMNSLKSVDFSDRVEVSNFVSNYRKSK
CAL PDZ FP-1 = untagged CAL PDZ binding inhibitors, primary screen, biochemical, fluorescence polarization, HTS; Golgi-associated PDZ and coiled-coil motif-containing protein (Homo sapiens), Q9HD26; purified CAL PDZ, TMR-peptide fluorescence polarization, 1 h; inhibition, % at 24.9 µM; actives 0.92% (n = 300,000); AID 602252, 2012;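 active = mean inhibition of at least 30% with at least half of replicates also reaching 30%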;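 note: 0% = DMSO neutral control and 100% = excess unlabeled competitor peptide PRC23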
Dyrk1A ADPGlo = rat Dyrk1A kinase inhibitors, primary screen, biochemical, single point, plate reader. actives 0.43% (n = 310,000). Dual specificity tyrosine-phosphorylation-regulated kinase 1A (Rattus norvegicus), Q63470. ADP-Glo luminescence, NFATc1 peptide. inhibition, % at 12.5 µM; in the data active = inhibition above about 50%;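 note: plate controls were vehicle with enzyme for no effect and no enzyme for full effect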
CAL PDZ FP-2 = CAL PDZ peptide-binding inhibitors, primary screen, biochemical, fluorescence polarization, Cer-tagged CAL PDZ, HTS; purified CAL PDZ, TMR-peptide fluorescence polarization, 1 h; actives 0.02% (n = 330,000); Golgi-associated PDZ and coiled-coil motif-containing protein (Homo sapiens), Q9HD26; AID 504414, 2011; inhibition, % at 20 µM;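 active = highest replicate inhibition of at least 40%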;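 note: plate controls were DMSO neutral control wells for no effect and unlabeled competitor peptide control wells for full effect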
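Assay system – tagged CAL PDZ protein CerCALP, purified · Timing – 1 h at RT · Compound – single point, 20 µM · Measured by – fluorescence polarization from S- and P-plane intensities, G-factor corrected · Evaluation – inhibition from polarization loss · Probe or stimulus – TMR reporter peptide T*-PRC34 · Buffer or medium – pH 7.4 phosphate-saline buffer, reducing agent, detergent, IgG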
An asterisk follows results filed as active.

What do the screens show for `Cc1cc(N2CCOCC2)nc(-c2ccc([N+](=O)[O-])cc2)n1`?
ALR H2O2 inh: 100*; Rtt109 Vps75: -1; CAL PDZ FP-1: 0; Dyrk1A ADPGlo: 1; CAL PDZ FP-2: -2

Results for O=C(CN1C(=O)c2cccc3cccc1c23)NC1CCCC1 ?
ALR H2O2 inh: -11; Rtt109 Vps75: -65; CAL PDZ FP-1: -2; Dyrk1A ADPGlo: 2; CAL PDZ FP-2: -3

Results for CCOC(=O)N1CCN(CC(O)COc2ccccc2C(C)C)CC1 (stereo not drawn) ?
ALR H2O2 inh: -3; Rtt109 Vps75: 2; CAL PDZ FP-1: -24; Dyrk1A ADPGlo: 8; CAL PDZ FP-2: 0

What do the screens show for `COc1ccc(CSC(=N)N)cc1[N+](=O)[O-]`?
Rtt109 Vps75: inconclusive; CAL PDZ FP-1: -2; Dyrk1A ADPGlo: 1; CAL PDZ FP-2: -1

What do the screens show for `COc1cccc(NC(=S)N2CCn3cccc3C2c2cccnc2)c1` (stereo not drawn)?
ALR H2O2 inh: -3; Rtt109 Vps75: -4; CAL PDZ FP-1: 6; Dyrk1A ADPGlo: -1; CAL PDZ FP-2: 0

What do the screens show for `CSc1nc(C(=O)N2CCCC(Nc3ccc(C)c(C)c3)C2)cs1` (stereo not drawn)?
ALR H2O2 inh: 98*; Rtt109 Vps75: -7; CAL PDZ FP-2: 1

Results for O=[N+]([O-])c1cccc(S(=O)(=O)N/N=C/c2ccc(O)cc2)c1 ?
ALR H2O2 inh: 93*; Rtt109 Vps75: 2; CAL PDZ FP-1: -6; CAL PDZ FP-2: 0

How did C=CCOc1cccc(C2C(C(=O)c3cc4ccccc4o3)=C(O)C(=O)N2c2cc(C)on2)c1 (stereo not drawn) do in these assays?
ALR H2O2 inh: -12; Rtt109 Vps75: -9; CAL PDZ FP-1: -6; Dyrk1A ADPGlo: 0; CAL PDZ FP-2: -3

How did Cc1ccc(-c2cnn3c(N4CCOCC4)cc(C)nc23)cc1 do in these assays?
ALR H2O2 inh: 93*; Rtt109 Vps75: -4; CAL PDZ FP-1: -2; Dyrk1A ADPGlo: -14; CAL PDZ FP-2: 0

Results for CCCCCC(=O)Nc1ccccc1N1CCN(c2ccccc2)CC1 ?
ALR H2O2 inh: 15; Rtt109 Vps75: 4; CAL PDZ FP-1: -4; Dyrk1A ADPGlo: 5; CAL PDZ FP-2: -2

What do the screens show for `COCC(C)n1c(C)cc(C(=O)Cn2nc(C(=O)O)c3ccccc3c2=O)c1C` (stereo not drawn)?
Rtt109 Vps75: 6; CAL PDZ FP-1: 37*; CAL PDZ FP-2: -1

How did COc1ccc(CNC(=O)C2CCN(S(=O)(=O)c3cccc4nsnc34)CC2)cc1 do in these assays?
ALR H2O2 inh: -10; Rtt109 Vps75: -14; CAL PDZ FP-1: 37*; Dyrk1A ADPGlo: -1; CAL PDZ FP-2: -1

Results for C=CCOC(=O)C1=C[C@@H](c2cn(C(C)=O)c3ccccc23)C[C@@H](OCc2ccc(CO)cc2)O1 ?
ALR H2O2 inh: -10; Rtt109 Vps75: 0; CAL PDZ FP-1: 4; Dyrk1A ADPGlo: 0; CAL PDZ FP-2: -2

What do the screens show for `Cc1c(Br)cc(C(=O)NCc2ccco2)c(C)c1C`?
ALR H2O2 inh: 98*; Rtt109 Vps75: 8; CAL PDZ FP-1: 5; Dyrk1A ADPGlo: 6; CAL PDZ FP-2: 0

What do the screens show for `O=C(Nc1ccc(F)cc1)C1CCCO1` (stereo not drawn)?
ALR H2O2 inh: -4; CAL PDZ FP-1: -1; Dyrk1A ADPGlo: -4; CAL PDZ FP-2: -1

What do the screens show for `Nc1ccc(-c2nc3c(ccc4ccccc43)[nH]2)cc1`?
ALR H2O2 inh: 99*; Rtt109 Vps75: 8; CAL PDZ FP-1: -1; Dyrk1A ADPGlo: 16; CAL PDZ FP-2: -8

Results for O=C(NCc1ccncc1)C(=O)N/N=C/c1ccccn1 ?
ALR H2O2 inh: 2; Rtt109 Vps75: -6; CAL PDZ FP-1: 56*; Dyrk1A ADPGlo: 0; CAL PDZ FP-2: -2

What do the screens show for `O=C(CNc1ccc2ccccc2c1)N/N=C/c1ccc(C(=O)O)cc1`?
ALR H2O2 inh: 67; CAL PDZ FP-1: -3; Dyrk1A ADPGlo: 5; CAL PDZ FP-2: -2

What do the screens show for `Cc1ccc(S(=O)(=O)NCC2CCC(C(=O)NCCCN3CCOCC3)CC2)cc1` (stereo not drawn)?
ALR H2O2 inh: -1; Rtt109 Vps75: -2; CAL PDZ FP-1: 39*; Dyrk1A ADPGlo: -1; CAL PDZ FP-2: -4

Results for CCCC(=O)NNc1c2ccccc2nc2ccccc12 ?
ALR H2O2 inh: 99*; Rtt109 Vps75: -8; CAL PDZ FP-1: 0; Dyrk1A ADPGlo: -2; CAL PDZ FP-2: 0

Results for COc1cc2nc(NCCCN3CCN(C)CC3)n3nc(-c4ccccc4)nc3c2cc1OC ?
Rtt109 Vps75: 82*; CAL PDZ FP-1: -11; Dyrk1A ADPGlo: 7; CAL PDZ FP-2: 0

How did CC(C)c1ccc(NC(=S)Nc2ccc3cn[nH]c3c2)cc1 do in these assays?
Rtt109 Vps75: 3; CAL PDZ FP-1: -4; CAL PDZ FP-2: 0

What do the screens show for `CCOc1ccc(NC(=O)C(C)N2C(=O)c3ccccc3S2(=O)=O)cc1` (stereo not drawn)?
ALR H2O2 inh: -3; Rtt109 Vps75: 0; CAL PDZ FP-1: -3; Dyrk1A ADPGlo: -1; CAL PDZ FP-2: 1

What do the screens show for `Cc1ccc(C(=C2C3C=CC2C2C(=O)NC(=O)C32)c2ccc(C)cc2)cc1` (stereo not drawn)?
ALR H2O2 inh: -6; Rtt109 Vps75: 4; Dyrk1A ADPGlo: 8; CAL PDZ FP-2: 1

What do the screens show for `Fc1ccc(Br)cc1C1C=C(c2ccc(Br)s2)Nc2ncnn21` (stereo not drawn)?
ALR H2O2 inh: 88*; Rtt109 Vps75: inconclusive; CAL PDZ FP-1: -3; Dyrk1A ADPGlo: 4; CAL PDZ FP-2: -1

Results for O=C(C1CCCCC1)N1CCN=C1SCc1cccnc1 ?
ALR H2O2 inh: 100*; Rtt109 Vps75: -2; CAL PDZ FP-1: -1; Dyrk1A ADPGlo: -1; CAL PDZ FP-2: 0

How did O=C(CSC1=NCCS1)c1ccc(Cl)cc1 do in these assays?
ALR H2O2 inh: 98*; Rtt109 Vps75: 0; CAL PDZ FP-1: -1; Dyrk1A ADPGlo: -8; CAL PDZ FP-2: -3

What do the screens show for `CC(O)[C@H]1CC[C@H]2[C@@H]3CC[C@H]4C[C@H](O)CC[C@]4(C)[C@H]3[C@H](O)C[C@]12C` (stereo partly drawn)?
ALR H2O2 inh: -11; Rtt109 Vps75: -3; CAL PDZ FP-1: -2; CAL PDZ FP-2: 0

How did Cc1ccc(C(=O)NCCc2ccccc2)cc1S(=O)(=O)N1CCOCC1 do in these assays?
ALR H2O2 inh: -3; Rtt109 Vps75: -1; CAL PDZ FP-1: 2; Dyrk1A ADPGlo: 1; CAL PDZ FP-2: 0
